Measurements from ChEMBL document CHEMBL4837220, “Development of tricyclic N-benzyl-4-hydroxybutanamide derivatives as inhibitors of GABA transporters mGAT1-4 with anticonvulsant, antinociceptive, and antidepressant activity” (Eur J Med Chem, 2021).
Calls of active or inactive are those of the source.

Assays:
[1] = tested on: Mus musculus; assay: Anxiolytic-like activity in Albino Swiss (CD-1) mouse at 30 mg/kg, ip by four plate test; format: functional, organism-based
How it was run: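 Male CD-1 mice were dosed i.p. 60 min before test. After 15 s habituation on a four-plate floor, a 60 s test followed. Each plate-to-plate crossing triggered a 0.8 mA, 0.5 s shock. The number of punished crossings was counted. Analysis by one-way ANOVA with Dunnett.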

[2] = tested on: Mus musculus; assay: Antidepressant activity in Albino Swiss (CD-1) mouse assessed as reduction in immobility time at 8 mg/kg, ip measured for last 4 mins of 6 mins test by forced swim test relative to control; format: functional
[3] = tested on: Mus musculus; assay: Anticonvulsant activity in Albino Swiss (CD-1) mouse model of pilocarpine-induced status epilepticus assessed as reduction in latency to occurrence of status epilepticus at 100 mg/kg, […]; format: functional, organism-based
[4] = tested on: HEK293; assay: Cytotoxicity in human HEK293 cells assessed as reduction in cell viability at 1 uM incubated for 72 hrs by MTS assay; format: cell-based; settings: hek293, 72 h
How it was run: (§1)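 Cells (HEK-293 or HepG2) were seeded at 0.7×10^4 per well and grown at 37 °C, 5% CO₂. Compounds at 0.1–100 µM were added in quadruplicate for 72 h, with 1% DMSO in medium as control. Viability was read by MTS absorbance at 492 nm. Analysis by one-way ANOVA with Bonferroni.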

[5] = tested on: Mus musculus; assay: Anticonvulsant activity in CD-1 mouse assessed as elevation of seizure threshold at 100 mg/kg, ip measured by electroconvulsive threshold test relative to control; format: functional
[6] = target: T1, GABA transporter 4 (Mus musculus, UniProt P31650); assay: Inhibition of mouse GAT4 expressed in human HEK293 cell line assessed as inhibition of [3H]GABA uptake measured after 40 mins by […]; format: cell-based
T1 sequence (P31650 whole entry): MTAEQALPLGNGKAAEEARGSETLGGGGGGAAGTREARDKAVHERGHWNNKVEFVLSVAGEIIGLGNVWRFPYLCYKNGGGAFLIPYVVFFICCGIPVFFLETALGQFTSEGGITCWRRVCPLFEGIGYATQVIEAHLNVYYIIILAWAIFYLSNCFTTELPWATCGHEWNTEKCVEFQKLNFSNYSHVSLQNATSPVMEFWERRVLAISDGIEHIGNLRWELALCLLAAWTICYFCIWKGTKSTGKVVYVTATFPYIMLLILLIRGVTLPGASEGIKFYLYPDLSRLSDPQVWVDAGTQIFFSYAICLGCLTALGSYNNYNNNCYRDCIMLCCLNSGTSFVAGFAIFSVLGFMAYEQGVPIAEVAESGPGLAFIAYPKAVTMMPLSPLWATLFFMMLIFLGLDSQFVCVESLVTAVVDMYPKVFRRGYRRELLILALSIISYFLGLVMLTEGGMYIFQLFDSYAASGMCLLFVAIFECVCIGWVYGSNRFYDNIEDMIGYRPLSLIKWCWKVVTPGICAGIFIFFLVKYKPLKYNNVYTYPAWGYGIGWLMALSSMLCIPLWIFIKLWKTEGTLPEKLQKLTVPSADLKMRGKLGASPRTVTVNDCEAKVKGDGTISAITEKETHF

[7] = tested on: Mus musculus; assay: Anticonvulsive activity in Albino Swiss (CD-1) mouse assessed as protection against pentylenetetrazole-induced seizure at 100 mg/kg, ip administered 60 mins prior to pentylenetetrazole challenge and measured for 30 mins; format: functional, organism-based
How it was run: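 Male CD-1 mice were given test compound or vehicle i.p. and 60 min later PTZ 100 mg/kg s.c. Mice were observed singly for 30 min, recording latency to first seizure episode and number of seizure episodes. Analysis by one-way ANOVA with Dunnett; n = 10–12.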

[8] = Hepatotoxicity in human HepG2 cells at 25 uM incubated for 72 hrs by MTS assay; format: cell-based; settings: hepg2, 72 h; how it was run: as §1
[9] = tested on: Mus musculus; assay: Antinociceptive activity in Albino Swiss (CD-1) mouse model of formalin-induced paw edema at 30 mg/kg, ip pre-treated for 30 mins followed by formalin-stimulation and measured for 15 to 30 mins by formalin test
[10] = target: T2, GABA transporter 2 (Mus musculus, UniProt P31651); assay: Inhibition of mouse GAT2 expressed in human HEK293 cell line assessed as inhibition of [3H]GABA uptake measured after 40 mins by […]; format: cell-based
T2 sequence (P31651 whole entry): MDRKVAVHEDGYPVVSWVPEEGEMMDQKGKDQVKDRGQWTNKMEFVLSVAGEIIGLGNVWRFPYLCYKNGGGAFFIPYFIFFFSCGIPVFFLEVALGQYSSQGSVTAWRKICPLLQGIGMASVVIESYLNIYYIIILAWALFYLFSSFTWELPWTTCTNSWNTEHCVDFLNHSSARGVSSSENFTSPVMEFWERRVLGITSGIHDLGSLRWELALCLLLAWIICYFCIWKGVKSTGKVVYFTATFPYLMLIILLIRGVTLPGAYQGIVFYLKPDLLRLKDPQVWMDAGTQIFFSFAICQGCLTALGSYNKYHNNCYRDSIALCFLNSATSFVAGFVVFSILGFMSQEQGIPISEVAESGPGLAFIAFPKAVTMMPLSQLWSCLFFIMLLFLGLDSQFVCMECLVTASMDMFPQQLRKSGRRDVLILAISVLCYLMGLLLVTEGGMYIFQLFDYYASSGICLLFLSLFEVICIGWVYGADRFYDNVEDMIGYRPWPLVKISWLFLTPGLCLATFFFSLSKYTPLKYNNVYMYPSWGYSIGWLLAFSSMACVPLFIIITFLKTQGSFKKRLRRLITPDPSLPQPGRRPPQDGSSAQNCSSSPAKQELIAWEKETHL

[11] = target: Sodium- and chloride-dependent GABA transporter 1 (Mus musculus) (UniProt P31648); assay: Residual NO711 binding to mouse GAT1 expressed in human HEK293 cell line at 100 uM by MS binding assay relative to control
[12] = target: T3, Sodium- and chloride-dependent GABA transporter 1 (Mus musculus, UniProt P31648); assay: Inhibition of mouse GAT1 expressed in human HEK293 cell line assessed as inhibition of [3H]GABA uptake measured after 40 mins by […]; format: cell-based
[13] = Effect on locomotor activity in Albino Swiss (CD-1) mouse at 30 mg/kg, ip after 24 to 30 mins; format: ADME, organism-based; settings: in vivo, time 24-30 min
How it was run: (§2)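 Male CD-1 mice were habituated to activity cages for 15 min, then dosed i.p. 60 min before test. Light-beam crossings were counted over 30 min in 6-min bins (0–30 min). Analysis by repeated measures ANOVA with Bonferroni.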

[14] = tested on: Mus musculus; assay: Anxiolytic-like activity in Albino Swiss (CD-1) mouse assessed as increase in time spent in open arm at 30 mg/kg, ip measured for 5 mins by elevated plus maze test; format: functional, organism-based
How it was run: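 Male CD-1 mice were dosed i.p. 60 min before test. Each was placed in the centre of the plus maze facing a closed arm and video-recorded for 5 min. Measures were time in open arms and % open-arm entries of all entries. Analysis by one-way ANOVA with Dunnett; n = 7–10.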

[15] = Hepatotoxicity in human HepG2 cells at 50 uM incubated for 72 hrs by MTS assay; format: cell-based; settings: hepg2, 72 h; how it was run: as §1
[16] = tested on: Mus musculus; assay: Antidepressant-like activity in C57BL/6J mouse assessed as decrease in immobility time at 30 mg/kg, ip measured during last 4 mins of 6 mins test by tail suspension test
[17] = tested on: Mus musculus; assay: Anticonvulsant activity in Albino Swiss (CD-1) mouse assessed as tonic seizures at 100 mg/kg, ip measured after 0.2 secs by maximal electroshock seizure test; format: functional; settings: time 0.2 sec, 5.556e-05 h
How it was run: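 Male CD-1 mice (18–22 g), dosed i.p. 60 min before test. A 25 mA, 0.2 s stimulus was given via auricular electrodes. Endpoint was tonic hind limb extension, expressed as % of mice with extension per group; n = 6.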

[18] = Hepatotoxicity in human HepG2 cells at 100 uM incubated for 72 hrs by MTS assay; format: cell-based; settings: hepg2, 72 h; how it was run: as §1
[19] = tested on: Mus musculus; assay: Antinociceptive activity in Albino Swiss (CD-1) mouse model of formalin-induced paw edema assessed as reduction in duration of nocifensive response by measuring licking/biting time at 30 mg/kg, ip pre-treated for 30 mins followed by formalin-stimulation and measured up to 5 mins; format: functional, organism-based
[20] = tested on: Mus musculus; assay: Antidepressant activity in CD-1 mouse assessed as reduction in immobility time at 30 mg/kg, ip measured for last 4 mins of 6 mins test by forced swim test; format: functional, organism-based
How it was run: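 Male CD-1 mice, dosed i.p. 60 min before test. Mice were placed singly in cylinders with 10 cm water at 23–25 °C. Immobility (passive floating) was scored during the final 4 min of a 6-min session. Analysis by one-way ANOVA with Dunnett versus vehicle.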

[21] = Effect on locomotor activity in Albino Swiss (CD-1) mouse at 30 mg/kg, ip; format: ADME, organism-based; settings: in vivo; how it was run: as §2
[22] = target: T3, Sodium- and chloride-dependent GABA transporter 1; assay: Inhibition of NO711 binding to mouse GAT1 expressed in human HEK293 cell line by MS binding assay
[23] = tested on: Mus musculus; assay: Antidepressant activity in Albino Swiss (CD-1) mouse assessed as reduction in immobility time at 30 mg/kg, ip measured for last 4 mins of 6 mins test by forced swim test relative to control; format: functional; design: scale not given: the % may be the effect or the level left

SMILES	Activity [1]	Activity [2]	Activity [3]	Activity [4]	Activity [5] [%]	IC50 [6] [µM]	Activity [8]	Activity [9]	IC50 [10] [µM]	residual activity [11] [%]	IC50 [12] [µM]	Activity [14]	Activity [15]	Activity [16]	Activity [17] [%]	Activity [18]	also measured
CN(CCC=C1c2ccccc2C=Cc2ccccc21)C(CCO)C(=O)NCc1ccccc1 (centres undefined)	inactive	Dose-Dependent Effect	inactive	Non-Toxic	43	9.55	Non-Toxic	Active	15.5	75	21.9	inactive	Toxic	Active	83	Toxic	Activity [7]: inactive; Activity [13]: Non-Toxic
Cc1ccc(CNC(=O)C(CCO)N(C)CCC=C2c3ccccc3CCc3ccccc32)cc1 (centres undefined)	inactive		Active	Non-Toxic	90	10.7	Non-Toxic	Active	4.57	53	14.1	inactive	Toxic	Active	83	Toxic	Activity [19]: Active; Activity [20]: Active; Activity [21]: Non-Toxic
Cc1ccsc1C(=CCCN1CCC[C@@H](C(=O)O)C1)c1sccc1C [TIAGABINE]		59%															pKi [22]: 7.43; Activity [23]: 97.4%
